Test [1] addresses T1, 5-hydroxytryptamine receptor 2C (Homo sapiens, UniProt P28335).
T1 sequence (P28335 whole entry): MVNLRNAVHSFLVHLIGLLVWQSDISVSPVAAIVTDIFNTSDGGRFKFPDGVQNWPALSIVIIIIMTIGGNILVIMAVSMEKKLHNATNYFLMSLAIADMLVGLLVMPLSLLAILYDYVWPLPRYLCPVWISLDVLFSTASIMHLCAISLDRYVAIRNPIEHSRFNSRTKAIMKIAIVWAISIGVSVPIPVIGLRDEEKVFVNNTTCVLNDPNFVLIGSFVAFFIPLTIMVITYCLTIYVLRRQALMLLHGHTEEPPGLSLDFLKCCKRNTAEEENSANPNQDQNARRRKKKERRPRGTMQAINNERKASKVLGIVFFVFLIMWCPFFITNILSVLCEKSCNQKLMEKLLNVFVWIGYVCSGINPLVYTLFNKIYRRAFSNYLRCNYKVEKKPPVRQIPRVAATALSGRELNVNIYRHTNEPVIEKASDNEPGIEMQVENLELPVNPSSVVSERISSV
Put plainly: Agonist activity at human 5-HT2C receptor expressed in HEK293 cells assessed as calcium flux by FLIPR assay. The class given is functional, cell-based.

For test [2], the target named is T2, 5-hydroxytryptamine receptor 2C (Homo sapiens) (UniProt P28335).
T2 sequence (whole entry): T1 sequence (P28335 whole entry)
Put plainly: Agonist activity at human 5-HT2C receptor expressed in HEK293 cells assessed as calcium flux by FLIPR assay relative to 5-HT. The class given is functional, cell-based. In short, it runs like this: (§1)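 Flp-In-293 cells stably expressing human 5-HT2A, 5-HT2B or 5-HT2C-INI; grown 24–48 h in DMEM/10% dialyzed FBS, plated on poly-L-Lys at 12000 cells/well in 1% dialyzed FBS for 24 h. Loaded 1 h at 37 °C with calcium dye in HBSS, 20 mM Hepes pH 7.40, 2.5 mM probenecid.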

Test [3] deals with T3, 5-hydroxytryptamine receptor 2B (Homo sapiens, UniProt P41595). Put plainly: Agonist activity at human 5-HT2B receptor expressed in HEK293 cells assessed as calcium flux at 10 uM by FLIPR assay. It is filed as functional, cell-based. In a few lines:
(§2)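 Flp-In-293 cells stably expressing human 5-HT2A, 5-HT2B or 5-HT2C-INI, grown in DMEM with 10% dialyzed FBS, then plated for 24 h in 1% dialyzed FBS. Cells were loaded 1 h at 37 °C with calcium dye in Hepes-buffered HBSS, pH 7.40, containing 2.5 mM probenecid. FLIPR read 10 s baseline, then 120 s after drug addition.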
A general note: Calcium flux is commonly read through the fluorescence of an indicator in the cells.

Test [4] has as its target T4, 5-hydroxytryptamine receptor 2A (Homo sapiens, UniProt P28223). Put plainly: Agonist activity at human 5-HT2A receptor expressed in HEK293 cells assessed as calcium flux at 10 uM by FLIPR assay. The class given is functional, cell-based. In short, it runs like this: as §2
The target in test [5] is T4, 5-hydroxytryptamine receptor 2A. Put plainly: Agonist activity at human 5-HT2A receptor expressed in HEK293 cells assessed as calcium flux by FLIPR assay. The class given is functional, cell-based.
Test [6] has the same target. Put plainly: Agonist activity at human 5-HT2A receptor expressed in HEK293 cells assessed as calcium flux by FLIPR assay relative to 5-HT. It is filed as functional, cell-based. In short, it runs like this:
as §1

The target of test [7] is T3, 5-hydroxytryptamine receptor 2B. Put plainly: Agonist activity at human 5-HT2B receptor expressed in HEK293 cells assessed as calcium flux by FLIPR assay. It is filed as functional, cell-based.
Test [8] shares this target. Put plainly: Agonist activity at human 5-HT2B receptor expressed in HEK293 cells assessed as calcium flux by FLIPR assay relative to 5-HT. It is filed as functional, cell-based. In short, it runs like this:
as §1

Test [9] has the same target. Put plainly: Agonist activity at 5HT2B receptor (unknown origin) relative to control. In a few lines:
as §1

SMILES strings stand for the structures. The source made the active and inactive calls. The calls are words filed in the database; no cut-off is given here.

T4 sequence (P28223 whole entry): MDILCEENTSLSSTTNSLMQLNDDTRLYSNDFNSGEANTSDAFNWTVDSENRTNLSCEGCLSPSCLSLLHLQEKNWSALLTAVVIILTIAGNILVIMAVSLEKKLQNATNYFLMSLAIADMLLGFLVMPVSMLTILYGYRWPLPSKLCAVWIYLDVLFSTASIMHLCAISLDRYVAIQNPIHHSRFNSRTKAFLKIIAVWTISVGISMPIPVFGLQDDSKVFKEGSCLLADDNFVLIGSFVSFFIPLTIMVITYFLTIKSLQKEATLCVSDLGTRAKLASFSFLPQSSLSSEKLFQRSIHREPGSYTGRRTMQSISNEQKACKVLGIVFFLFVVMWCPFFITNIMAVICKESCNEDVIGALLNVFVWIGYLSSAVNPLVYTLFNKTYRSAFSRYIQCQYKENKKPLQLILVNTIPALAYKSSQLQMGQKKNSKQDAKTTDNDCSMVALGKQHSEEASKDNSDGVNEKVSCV
T3 sequence (P41595 whole entry): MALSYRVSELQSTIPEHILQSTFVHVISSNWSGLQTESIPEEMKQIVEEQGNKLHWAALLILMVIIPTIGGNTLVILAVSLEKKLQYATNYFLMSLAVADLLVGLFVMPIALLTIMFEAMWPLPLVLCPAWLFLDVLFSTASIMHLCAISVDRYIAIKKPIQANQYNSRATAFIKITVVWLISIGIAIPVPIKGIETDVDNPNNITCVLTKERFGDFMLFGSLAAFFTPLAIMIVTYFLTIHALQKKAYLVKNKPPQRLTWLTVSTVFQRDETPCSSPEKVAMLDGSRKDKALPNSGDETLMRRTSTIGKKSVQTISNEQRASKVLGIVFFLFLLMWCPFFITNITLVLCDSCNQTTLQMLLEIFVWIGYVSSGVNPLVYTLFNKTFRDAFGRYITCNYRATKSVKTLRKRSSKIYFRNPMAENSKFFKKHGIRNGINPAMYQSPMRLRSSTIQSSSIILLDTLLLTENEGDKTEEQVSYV

By EC50 is commonly meant the concentration that produces a half-maximal response. Usually Emax stands for the maximal effect, on the per cent scale that the assay sets. For the compound `CSCCOc1ccc(Cl)cc1[C@H]1C[C@@H]1CN`, in [1], the EC50 is 244 nM. The Emax in test [2] was 24%. In addition, the outcome in [3] and in test [4] was inactive.

For `CSCCOc1ccc(Cl)cc1[C@@H]1C[C@H]1CN`, the EC50 in test [1] amounted to 1760 nM. The Emax in [2] turned out to be 11%. The outcome in [3] and in test [4] was inactive.

Regarding `C=CCOc1ccc(F)cc1[C@@H]1C[C@H]1CN`, the figures for the EC50 in test [1] and in test [5] were 157 nM and 697 nM, respectively. In addition, the Emax in test [2] was determined as 87%; in [6], 56%. Besides, in [3], the outcome was inactive.

As for `C=C(F)COc1ccc(F)cc1[C@H]1C[C@@H]1CN`, the results for the EC50 in test [1] and in [5] were 22 nM and 1670 nM, respectively. The Emax in test [2] is 91%. Besides, the result in test [3] was inactive.

As for `NC[C@@H]1C[C@H]1c1cc(Cl)ccc1OCCF`, the EC50 in test [1] turned out to be 1130 nM; in test [7] it was 4.52 µM. Moreover, the values for the Emax in [2] and in [8] were 59% and 31%, respectively. For the same compound, the outcome in [4] was inactive.

Take `NC[C@H]1C[C@@H]1c1cc(Cl)ccc1OCCCF`: the figures for the EC50 in test [1] and in test [7] were 206 nM and 4.91 µM, respectively. Moreover, the Emax in test [2] was 60%; in test [8] it was 22%. Moreover, the outcome in [4] was inactive.

For the compound `CCOc1ccc(Cl)cc1[C@@H]1C[C@H]1CN`, the EC50 in test [1] was found to be 646 nM; in test [7] it was 2.31 µM. In addition, the Emax in test [2] is 72%; in test [8], 26%. Besides, the result in [4] was inactive.

With `CCCOc1ccc(F)cc1[C@H]1C[C@@H]1CN`, the EC50 was 11 nM in test [1], 1.99 µM in test [7] and 1020 nM in test [5]. Moreover, the maximum response (Emax) in [2] is 88%; in test [8], 33%; in test [6], 15%.

As to `CCCCOc1ccc(Cl)cc1[C@H]1C[C@@H]1CN`, the EC50 in test [1] turned out to be 288 nM. In addition, in test [2], the Emax turned out to be 33%. Besides, the result in test [3] was inactive.

Take `CCCCOc1ccc(Cl)cc1[C@@H]1C[C@H]1CN`: the EC50 in test [1] was 683 nM. Besides, in test [2], the Emax was 50%. Besides, in test [3], the outcome was inactive.

As for `NC[C@@H]1C[C@H]1c1cc(Cl)ccc1OCCCF`, the values for the EC50 in test [1] and in test [7] were 1260 nM and 6.17 µM, respectively. Moreover, the results for the Emax in test [2] and in [8] were 24% and 22%, respectively. Moreover, the result in test [4] was inactive.

Take `C=C(F)COc1ccc(F)cc1[C@@H]1C[C@H]1CN`: the EC50 in test [1] worked out at 985 nM. Further, the Emax in test [2] was 62%. Further, the result in test [3] and in test [4] was inactive.

As to `c1cc2c3c(c1)[C@H]1CCC[C@H]1CN3CCNC2`, in test [9], the Emax stood at 50%.

Regarding `COCCOc1ccc(Cl)cc1[C@H]1C[C@@H]1CN`, the EC50 in [1] was determined as 183 nM. In addition, the Emax in test [2] came to 8%. In addition, the outcome in [3] and in test [4] was inactive.

In the case of `CC(C)Oc1ccc(Cl)cc1[C@@H]1C[C@H]1CN`, the figures for the EC50 in test [1] and in test [7] were 2480 nM and 5.66 µM, respectively.

As for `C=C(C)COc1ccc(Cl)cc1[C@H]1C[C@@H]1CN`, the figures for the EC50 in test [1], in test [7] and in [5] were 212 nM, 0.422 µM and 903 nM, respectively. Further, the Emax in test [2] came out at 90%; in [8] it was 32%; in test [6], 26%.

With `C#CCOc1ccc(Cl)cc1[C@H]1C[C@@H]1CN`, the EC50 was found to be 63 nM in test [1], 4.6 µM in test [7] and 1010 nM in test [5]. The figures for the Emax in test [2], in [8] and in [6] were 65%, 29% and 21%, respectively.

Consider `CCOc1ccc(Cl)cc1[C@H]1C[C@@H]1CN`, for which the EC50 stood at 13 nM in test [1], 0.086 µM in [7] and 1210 nM in [5]. Further, the Emax in test [2] was found to be 91%; in [8], 45%; in test [6], 49%.

For the compound `CCCOc1ccc(Cl)cc1[C@@H]1C[C@H]1CN`, the EC50 in test [1] is 1230 nM; in [7], 3 µM. Further, the Emax in test [2] came out at 31%; in test [8] it was 21%. Besides, in test [4], the result was inactive.

Regarding `NC[C@@H]1C[C@H]1c1cc(Cl)ccc1OCC1CC1`, the concentration for a half-maximal effect (EC50) came out at 1080 nM in [1] and 3.03 µM in test [7]. Also, the Emax came out at 51% in test [2] and 32% in test [8]. Besides, the result in test [4] was inactive.

Regarding `NC[C@@H]1C[C@H]1c1cc(Cl)ccc1OCC(F)F`, the EC50 in [1] was determined as 914 nM; in test [7], 1.48 µM; in test [5] it was 1300 nM. The Emax was 64% in test [2], 30% in [8] and 43% in test [6].

In the case of `C[C@H]1CNCCc2ccc(Cl)cc21`, the Emax in [6] is 68%.

With `NC[C@H]1C[C@@H]1c1cc(Cl)ccc1OCC1CC1`, the EC50 in test [1] came out at 251 nM; in test [7] it was 5.01 µM. Besides, the Emax in test [2] came out at 75%; in [8], 20%. For the same compound, in test [4], the result was inactive.

Compound `c1cc2c3c(c1)[C@H]1CCC[C@H]1N3CCNC2` yielded an Emax in [9] of 40%.

With `C#CCOc1ccc(Cl)cc1[C@@H]1C[C@H]1CN`, the EC50 turned out to be 365 nM in [1] and 4.41 µM in [7]. Further, the Emax in test [2] was found to be 71%; in test [8], 30%. Besides, in test [4], the outcome was inactive.

Consider `CC(C)Oc1ccc(Cl)cc1[C@H]1C[C@@H]1CN`, for which the figures for the EC50 in [1], in test [7] and in test [5] were 91 nM, 0.997 µM and 4000 nM, respectively.

For the compound `NC[C@H]1C[C@@H]1c1cc(Cl)ccc1OCC(F)F`, the EC50 was 91 nM in test [1], 0.839 µM in test [7] and 1810 nM in test [5]. The Emax was 81% in test [2], 27% in test [8] and 31% in [6].

Regarding `C=CCOc1ccc(Cl)cc1[C@@H]1C[C@H]1CN`, the EC50 in [1] is 737 nM; in test [7] it was 4.3 µM. The maximal effect (Emax) in [2] was 42%; in test [8], 28%. Moreover, in [4], the result was inactive.

In the case of `COCCOc1ccc(Cl)cc1[C@@H]1C[C@H]1CN`, the EC50 was 667 nM in test [1] and 5.3 µM in [7]. Also, the Emax in test [2] was 45%; in test [8], 32%. For the same compound, the outcome in test [4] was inactive.

With `NC[C@@H]1C[C@H]1c1cc(F)ccc1OCCF`, the EC50 was 514 nM in test [1] and 2990 nM in test [5]. Besides, the values for the Emax in [2] and in test [6] were 77% and 20%, respectively. Further, the result in test [3] was inactive.

As to `CCCOc1ccc(F)cc1[C@@H]1C[C@H]1CN`, the EC50 in [1] was 296 nM; in test [7], 0.735 µM. Moreover, the values for the Emax in [2] and in [8] were 80% and 11%, respectively. In test [4], the outcome was inactive.

The values are drawn from ChEMBL document CHEMBL3414471 (J Med Chem, 2015).
